The values that follow come from ChEMBL document CHEMBL4014350, “Alkoxyurea-Based Histone Deacetylase Inhibitors Increase Cisplatin Potency in Chemoresistant Cancer Cell Lines” (J Med Chem, 2017).

The test system of test [1] is CAL-27. Briefly: Potentiation of 5 uM cisplatin-induced cytotoxicity against human CAL27 cells assessed as decrease in cell viability by measuring combination index at 1500 uM preincubated for 48 hrs followed by cisplatin treatment measured after 72 hrs by MTT assay. To be noted: in the assay text read “at 1500 nM” for “at 1500 uM”. Format: functional. The method, boiled down: (§1)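 HDAC inhibitor was added 48 h before cisplatin, then cells were exposed to cisplatin for 72 h and viability was read by MTT assay. Combination index was computed by the Chou–Talalay method: CI > 1 is antagonism, CI = 1 additive, CI < 0.9 synergism. Points with fraction affected below 0.20 were flagged.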
In general terms: Tetrazolium assays rely on reduction of a dye to a coloured formazan, in cell work by metabolically active cells.

In test [2] the test system is CAL-27. Briefly: Potentiation of cisplatin-induced apoptosis in human CAL27 cells at 1 uM preincubated for 48 hrs followed by cisplatin treatment for 6 hrs measured after 24 hrs by propidium iodide dye-based flow cytometry. It is filed as functional, cell-based.
Test [3] concerns CAL-27. Briefly: Potentiation of 0.5 uM cisplatin-induced cytotoxicity against human CAL27 cells assessed as decrease in cell viability by measuring combination index at 900 uM preincubated for 48 hrs followed by cisplatin treatment measured after 72 hrs by MTT assay. Format: functional. Put shortly: (§2)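 Cal27 and cisplatin-resistant Cal27CisR cells were preincubated with the HDAC inhibitor for 48 h, then given cisplatin in combination. Viability was read by MTT after 72 h. The combination index was computed by the Chou–Talalay method: CI > 1 is antagonism, CI = 1 is additive, and CI < 0.9 is synergism. Points with fraction affected below 0.20 were flagged.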

Test [4] concerns CAL-27. Briefly: Potentiation of 2 uM cisplatin-induced cytotoxicity against human CAL27 cells assessed as decrease in cell viability by measuring combination index at 1500 uM preincubated for 48 hrs followed by cisplatin treatment measured after 72 hrs by MTT assay. As to conditions: in the assay text read “at 1500 nM” for “at 1500 uM”. It is filed as functional. Put shortly: as §1

Test [5] has as its target T1, Histone deacetylase 1/6 (Homo sapiens) (UniProt Q13547+Q9UBN7). Nature of the test: Inhibition of HDAC1/HDAC6 in human Cal27CisR cells assessed as potentiation of 3.16 uM cisplatin-induced cytotoxicity by measuring combination index at 1500 nM preincubated for 48 hrs followed by cisplatin treatment measured after 72 hrs by MTT assay.
Test [6] has as its target T1, Histone deacetylase 1/6 (Homo sapiens). Briefly: Inhibition of HDAC1/HDAC6 in human Cal27CisR cells assessed as potentiation of 5 uM cisplatin-induced cytotoxicity by measuring combination index at 2000 uM preincubated for 48 hrs followed by cisplatin treatment measured after 72 hrs by MTT assay. It is filed as cell-based. The method, boiled down: as §2
Test [7] concerns CAL-27. Briefly: Potentiation of 0.316 uM cisplatin-induced cytotoxicity against human CAL27 cells assessed as decrease in cell viability measuring combination index at 2000 uM preincubated for 48 hrs followed by cisplatin treatment measured after 72 hrs by MTT assay. It is filed as functional. As to conditions: in the assay text read “at 2000 nM” for “at 2000 uM”. The method, boiled down: as §2

The target in test [8] is T1, Histone deacetylase 1/6 (Homo sapiens). Briefly: Inhibition of HDAC1/HDAC6 in human Cal27CisR cells assessed as potentiation of 10 uM cisplatin-induced cytotoxicity by measuring combination index at 2000 nM preincubated for 48 hrs followed by cisplatin treatment measured after 72 hrs by MTT assay.
The target is the same in test [9]. Nature of the test: Inhibition of HDAC1/HDAC6 in human Cal27CisR cells assessed as potentiation of 5 uM cisplatin-induced cytotoxicity by measuring combination index at 900 uM preincubated for 48 hrs followed by cisplatin treatment measured after 72 hrs by MTT assay. Format: cell-based. Put shortly: as §2
For test [10], the system named is CAL-27. Briefly: Potentiation of 2 uM cisplatin-induced cytotoxicity against human CAL27 cells assessed as decrease in cell viability by measuring combination index at 900 uM preincubated for 48 hrs followed by cisplatin treatment measured after 72 hrs by MTT assay. It is filed as functional. As to conditions: in the assay text read “at 900 nM” for “at 900 uM”. The method, boiled down: as §1

Test [11] concerns the target T1, Histone deacetylase 1/6 (Homo sapiens). Nature of the test: Inhibition of HDAC1/HDAC6 in human Cal27CisR cells assessed as potentiation of 1 uM cisplatin-induced cytotoxicity by measuring combination index at 1500 uM preincubated for 48 hrs followed by cisplatin treatment measured after 72 hrs by MTT assay. Format: cell-based. The method, boiled down:
(§3)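 Cal27CisR cells preincubated 48 h with the HDAC inhibitor, then exposed to cisplatin for 72 h. Viability read by MTT. Combination index calculated by the Chou–Talalay method: CI > 1 antagonism, CI = 1 additive, CI < 0.9 synergism. Points with fraction affected below 0.20 are flagged. Values are the mean of three experiments.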

The target is the same in test [12]. Briefly: Inhibition of HDAC1/HDAC6 in human Cal27CisR cells assessed as potentiation of 20 uM cisplatin-induced cytotoxicity by measuring combination index at 100 nM preincubated for 48 hrs followed by cisplatin treatment measured after 72 hrs by MTT assay.
Test [13] concerns CAL-27. Briefly: Potentiation of 0.5 uM cisplatin-induced cytotoxicity against human CAL27 cells assessed as decrease in cell viability by measuring combination index at 200 uM preincubated for 48 hrs followed by cisplatin treatment measured after 72 hrs by MTT assay. It is filed as functional. Put shortly:
as §2

The subject of test [14] is CAL-27. Briefly: Potentiation of 0.316 uM cisplatin-induced cytotoxicity against human CAL27 cells assessed as decrease in cell viability by measuring combination index at 100 uM preincubated for 48 hrs followed by cisplatin treatment measured after 72 hrs by MTT assay. As to conditions: in the assay text read “at 100 nM” for “at 100 uM”. Format: functional. Put shortly: as §2

Test [15] concerns the target T1, Histone deacetylase 1/6 (Homo sapiens). Briefly: Inhibition of HDAC1/HDAC6 in human Cal27CisR cells assessed as potentiation of 20 uM cisplatin-induced cytotoxicity by measuring combination index at 400 nM preincubated for 48 hrs followed by cisplatin treatment measured after 72 hrs by MTT assay.
For test [16] the target is unchanged. Nature of the test: Inhibition of HDAC1/HDAC6 in human Cal27CisR cells assessed as potentiation of 10 uM cisplatin-induced cytotoxicity by measuring combination index at 200 uM preincubated for 48 hrs followed by cisplatin treatment measured after 72 hrs by MTT assay. It is filed as cell-based. The method, boiled down: as §3
For test [17] the target is unchanged. Briefly: Inhibition of HDAC1/HDAC6 in human Cal27CisR cells assessed as potentiation of 10 uM cisplatin-induced cytotoxicity by measuring combination index at 300 uM preincubated for 48 hrs followed by cisplatin treatment measured after 72 hrs by MTT assay. It is filed as cell-based. The method, boiled down: as §3
Test [18] shares this target. Briefly: Inhibition of HDAC1/HDAC6 in human Cal27CisR cells assessed as potentiation of 1 uM cisplatin-induced cytotoxicity by measuring combination index at 400 nM preincubated for 48 hrs followed by cisplatin treatment measured after 72 hrs by MTT assay.
The test system of test [19] is CAL-27. Nature of the test: Potentiation of cisplatin-induced apoptosis in human CAL27 cells at 0.5 uM preincubated for 48 hrs followed by cisplatin treatment for 6 hrs measured after 24 hrs by propidium iodide dye-based flow cytometry. Format: functional, cell-based. Background: Flow cytometry measures light scatter and fluorescence of single cells or particles in a stream.

In test [20] the test system is CAL-27. Nature of the test: Potentiation of 0.316 uM cisplatin-induced cytotoxicity against human CAL27 cells assessed as decrease in cell viability by measuring combination index at 300 uM preincubated for 48 hrs followed by cisplatin treatment measured after 72 hrs by MTT assay. Format: functional. To be noted: in the assay text read “at 300 nM” for “at 300 uM”. Put shortly: as §2

Calls of active or inactive are those of the source. The rule behind the calls is not given here. Some results are limits rather than exact numbers.

T1 sequence (Q13547 whole entry, looked up): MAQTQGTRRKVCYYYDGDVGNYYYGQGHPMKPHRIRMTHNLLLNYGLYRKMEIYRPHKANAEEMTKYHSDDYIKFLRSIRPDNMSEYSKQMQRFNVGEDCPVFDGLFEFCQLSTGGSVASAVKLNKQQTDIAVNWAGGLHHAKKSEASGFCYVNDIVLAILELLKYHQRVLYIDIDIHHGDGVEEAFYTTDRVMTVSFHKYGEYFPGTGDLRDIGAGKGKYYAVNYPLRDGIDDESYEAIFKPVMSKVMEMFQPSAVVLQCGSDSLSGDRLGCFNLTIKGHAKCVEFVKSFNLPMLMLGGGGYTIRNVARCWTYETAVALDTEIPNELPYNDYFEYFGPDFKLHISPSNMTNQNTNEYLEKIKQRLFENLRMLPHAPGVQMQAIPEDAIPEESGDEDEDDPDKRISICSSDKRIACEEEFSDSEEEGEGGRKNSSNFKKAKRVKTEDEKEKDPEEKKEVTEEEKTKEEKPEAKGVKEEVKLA
T1 sequence (Q9UBN7 whole entry, looked up): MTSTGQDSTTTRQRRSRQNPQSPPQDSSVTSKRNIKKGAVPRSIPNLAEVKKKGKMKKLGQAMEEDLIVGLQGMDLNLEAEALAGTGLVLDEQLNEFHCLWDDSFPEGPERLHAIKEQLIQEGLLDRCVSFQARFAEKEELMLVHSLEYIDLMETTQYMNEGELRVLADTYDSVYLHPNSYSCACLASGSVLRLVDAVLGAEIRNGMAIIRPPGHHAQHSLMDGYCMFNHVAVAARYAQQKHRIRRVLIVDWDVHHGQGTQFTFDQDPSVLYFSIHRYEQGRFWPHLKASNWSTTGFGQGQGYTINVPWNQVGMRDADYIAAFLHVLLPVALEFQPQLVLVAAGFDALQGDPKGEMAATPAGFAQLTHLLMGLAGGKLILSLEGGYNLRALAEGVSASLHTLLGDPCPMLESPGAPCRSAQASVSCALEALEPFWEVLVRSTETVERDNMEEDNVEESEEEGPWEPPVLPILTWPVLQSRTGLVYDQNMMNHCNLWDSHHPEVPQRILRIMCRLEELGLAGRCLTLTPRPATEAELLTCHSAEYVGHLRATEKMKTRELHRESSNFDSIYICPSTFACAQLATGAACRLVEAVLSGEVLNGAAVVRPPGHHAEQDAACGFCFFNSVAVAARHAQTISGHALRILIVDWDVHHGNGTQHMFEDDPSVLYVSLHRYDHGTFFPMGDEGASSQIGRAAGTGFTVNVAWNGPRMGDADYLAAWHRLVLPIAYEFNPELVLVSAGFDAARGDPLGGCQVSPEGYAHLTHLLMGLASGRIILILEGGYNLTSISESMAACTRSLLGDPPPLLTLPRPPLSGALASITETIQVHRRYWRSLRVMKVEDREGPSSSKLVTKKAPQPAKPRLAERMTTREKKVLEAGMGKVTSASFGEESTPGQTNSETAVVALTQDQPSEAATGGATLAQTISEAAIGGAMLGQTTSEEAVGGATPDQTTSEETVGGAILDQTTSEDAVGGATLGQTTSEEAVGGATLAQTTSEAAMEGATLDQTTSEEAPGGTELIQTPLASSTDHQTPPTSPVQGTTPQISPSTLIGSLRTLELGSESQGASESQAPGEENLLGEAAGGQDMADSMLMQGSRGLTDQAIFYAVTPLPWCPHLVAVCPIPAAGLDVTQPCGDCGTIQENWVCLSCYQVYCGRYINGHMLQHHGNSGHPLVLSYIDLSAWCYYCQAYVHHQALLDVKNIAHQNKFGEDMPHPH

As to `COc1cc(NC(=O)NOCCCCCC(=O)NO)c2ncccc2c1`, the CI with CAL-27 [1] came to 0.55; in the test with CAL-27 [3], 0.6; with CAL-27 [4], 0.6; in test [5], 0.52; in test [6], 0.59; in the test on CAL-27 [7], 0.92. Moreover, the CI is 0.65 in test [8], 0.52 in [9], 0.4 in the test on CAL-27 [10] and 1 in [11]. Also, the result with CAL-27 [2] was Active.
Regarding `COc1cc(NC(=O)NOCCCCCC(=O)NO)c2nccc(C)c2c1`, the CI was 0.73 in test [12]; below 0.2 in the test with CAL-27 [13]; below 0.2 in the test on CAL-27 [14]; 0.28 in [15]; 0.48 in test [16]; 0.43 in [17]. Moreover, the CI (in test [18]; in the test with CAL-27 [20]) was below 0.2 each time. For the same compound, the outcome in the test on CAL-27 [19] was Active.
Regarding `COc1cc(NC(=O)NOCCCCCC(=O)NO)c2nc(OC)cc(C)c2c1`, the CI in [12] was 0.34; in the test with CAL-27 [13], 0.96; in the test on CAL-27 [14], below 0.2; in test [15], 0.16; in [16], 0.21; in test [17] it was 0.18. Also, the CI (in test [18]; with CAL-27 [20]) was below 0.2 throughout.
